Common to all, as to format: physicochemical
Data set [1] can be described thus: Solubility of the compound in 5 % PEG3350 by UV/visible spectroscopy. The essentials:
(§1)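 The compound was diluted from a 10 mM aqueous stock of its HCl salt into 10 mM citrate-phosphate buffer, pH 6.5, containing the organic solvent at the stated % (v/v). Samples were centrifuged, and soluble material was read by UV absorbance at 252 nm. The pellet was resuspended in pure solvent and read as a check. Values are the mean of four independent measurements.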

Data set [2] is described as follows: Solubility of the compound in 10 % DMSO by UV/visible spectroscopy. The essentials:
as §1

A short description of data set [3]: Solubility of the compound in 10 % glycerol by UV/visible spectroscopy. The method in brief:
as §1

Data set [4] in a line: Solubility of the compound in 10 % PEG5000 by UV/visible spectroscopy. The essentials:
as §1

Data set [5] in a line: Solubility of the compound in 2.5 % DMF by UV/visible spectroscopy. The method in brief:
as §1

Data set [6] can be described thus: Solubility of the compound in 5 % MeOH by UV/visible spectroscopy. The method in brief: as §1
Data set [7] can be described thus: Solubility of the compound in 5 % PEG5000 by UV/visible spectroscopy. The essentials:
as §1

The nature of data set [8]: Solubility of the compound in 2.5 % glycerol by UV/visible spectroscopy. The method in brief:
as §1

Data set [9] in a line: Solubility of the compound in 10 % PEG3350 by UV/visible spectroscopy. The essentials: as §1
Data set [10] in a line: Solubility of the compound in 5 % DMSO by UV/visible spectroscopy. The essentials: as §1
Data set [11] in a line: Solubility of the compound in 5 % DMF by UV/visible spectroscopy. The method in brief: as §1
Data set [12] is described as follows: Solubility of the compound in citrate-phosphate buffer at pH 6.5. The method in brief:
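The compound was diluted from a 10 mM aqueous stock (pH about 1) into 10 mM citrate-phosphate buffer, pH 6.5, with no organic cosolvent. After centrifugation, soluble material was quantified by UV absorbance at 252 nm. The resuspended precipitate was also measured. Values are the mean of four independent measurements.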

Data set [13] is described as follows: Solubility of the compound in 10 % MeOH by UV/visible spectroscopy. The essentials:
as §1

Data set [14] can be described thus: Solubility of the compound in 10 % DMF by UV/visible spectroscopy. The essentials: as §1
A short description of data set [15]: Solubility of the compound in 2.5 % MeOH by UV/visible spectroscopy. The method in brief: as §1
The nature of data set [16]: Solubility of the compound in 2.5 % PEG5000 by UV/visible spectroscopy. The essentials:
as §1

The nature of data set [17]: Solubility of the compound in 2.5 % DMSO by UV/visible spectroscopy. The method in brief:
as §1

The nature of data set [18]: Solubility of the compound in 5 % glycerol by UV/visible spectroscopy. The essentials: as §1

Values after ≈ are worked out from the molar mass of the structure shown.

For the compound `Cc1cc2occ(CN(C)CCN(C)Cc3cn(-c4cccc(C(F)(F)F)c4)c4ccccc34)c(=O)c2cc1C`, the solubility is 84 µM (≈ 46 µg/mL) in data set [1]; 79 µM (≈ 43.3 µg/mL) in [2]; 28 µM (≈ 15.3 µg/mL) in data set [3]; more than 100 µM in data set [4]; 35 µM (≈ 19.2 µg/mL) in [5]; 58 µM (≈ 31.8 µg/mL) in data set [6]. Moreover, the solubility in data set [7] was 97 µM (≈ 53.1 µg/mL); in data set [8] it was 15 µM (≈ 8.21 µg/mL); in data set [9], 96 µM (≈ 52.6 µg/mL); in [10], 52 µM (≈ 28.5 µg/mL); in data set [11], 58 µM (≈ 31.8 µg/mL); in data set [12], 10 µM (≈ 5.48 µg/mL). The solubility in data set [13] turned out to be 83 µM (≈ 45.5 µg/mL); in data set [14], 82 µM (≈ 44.9 µg/mL); in data set [15], 37 µM (≈ 20.3 µg/mL); in data set [16] it was 90 µM (≈ 49.3 µg/mL); in data set [17] it was 33 µM (≈ 18.1 µg/mL); in data set [18], 19 µM (≈ 10.4 µg/mL).
